# Tests used:
# Plasmodium falciparum [1] = assay: Antiplasmodial activity against multidrug-resistant Plasmodium falciparum FCR-3 by [3H]-hypoxanthine incorporation assay; format: functional, organism-based, FCR-3/Gambia
# Summary of the method: (§1)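 Blood-stage P. falciparum 3D7 and FCR-3 were tested by a modified [3H]-hypoxanthine incorporation assay. Chloroquine was the reference in all runs.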
# Plasmodium falciparum [2] = assay: Antiplasmodial activity against chloroquine-sensitive Plasmodium falciparum 3D7 by [3H]-hypoxanthine incorporation assay; format: functional, organism-based; summary of the method: as §1
# [3] = Cytotoxicity against human HepG2A16 cells by MTT assay; format: cell-based
# Summary of the method: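 MTT viability assay on HepG2-A16 cells, giving CC50 values.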
# [4] = Genotoxicity in Salmonella typhimurium TA1535 harboring pSK1002 assessed as survival at 0.125 mg/ml in absence of Sprague-Dawley rat liver S9 fraction after by SOS/umu assay relative to control; format: toxicity, organism-based; conditions: salmonella enterica subsp. enterica serovar typhimurium, read-out: Survival
# [5] = Genotoxicity in Salmonella typhimurium TA1535 harboring pSK1002 assessed as umu gene induction at 0.125 mg/ml in absence of Sprague-Dawley rat liver S9 fraction after by SOS/umu assay relative to control; format: toxicity, organism-based; conditions: salmonella enterica subsp. enterica serovar typhimurium, read-out: FC
# [6] = Genotoxicity in Salmonella typhimurium TA1535 harboring pSK1002 assessed as survival at 0.125 mg/ml in presence of Sprague-Dawley rat liver S9 fraction after by SOS/umu assay relative to control; format: toxicity, organism-based; conditions: salmonella enterica subsp. enterica serovar typhimurium, read-out: Survival
# [7] = Genotoxicity in Salmonella typhimurium TA1535 harboring pSK1002 assessed as umu gene induction at 0.125 mg/ml in presence of Sprague-Dawley rat liver S9 fraction after by SOS/umu assay relative to control; format: toxicity, organism-based; conditions: salmonella enterica subsp. enterica serovar typhimurium, read-out: FC
# [8] = Genotoxicity in Salmonella typhimurium TA1535 harboring pSK1002 assessed as survival at 0.063 mg/ml in absence of Sprague-Dawley rat liver S9 fraction after by SOS/umu assay relative to control; format: toxicity, organism-based; conditions: salmonella enterica subsp. enterica serovar typhimurium, read-out: Survival
# [9] = Genotoxicity in Salmonella typhimurium TA1535 harboring pSK1002 assessed as umu gene induction at 0.063 mg/ml in absence of Sprague-Dawley rat liver S9 fraction after by SOS/umu assay relative to control; format: toxicity, organism-based; conditions: salmonella enterica subsp. enterica serovar typhimurium, read-out: FC
# [10] = Genotoxicity in Salmonella typhimurium TA1535 harboring pSK1002 assessed as survival at 0.063 mg/ml in presence of Sprague-Dawley rat liver S9 fraction after by SOS/umu assay relative to control; format: toxicity, organism-based; conditions: salmonella enterica subsp. enterica serovar typhimurium, read-out: Survival
# [11] = Genotoxicity in Salmonella typhimurium TA1535 harboring pSK1002 assessed as umu gene induction at 0.063 mg/ml in presence of Sprague-Dawley rat liver S9 fraction after by SOS/umu assay relative to control; format: toxicity, organism-based; conditions: salmonella enterica subsp. enterica serovar typhimurium, read-out: FC
# [12] = Genotoxicity in Salmonella typhimurium TA1535 harboring pSK1002 assessed as survival at 0.031 mg/ml in absence of Sprague-Dawley rat liver S9 fraction after by SOS/umu assay relative to control; format: toxicity, organism-based; conditions: salmonella enterica subsp. enterica serovar typhimurium, read-out: Survival
# [13] = Genotoxicity in Salmonella typhimurium TA1535 harboring pSK1002 assessed as umu gene induction at 0.031 mg/ml in absence of Sprague-Dawley rat liver S9 fraction after by SOS/umu assay relative to control; format: toxicity, organism-based; conditions: salmonella enterica subsp. enterica serovar typhimurium, read-out: FC
# [14] = Genotoxicity in Salmonella typhimurium TA1535 harboring pSK1002 assessed as umu gene induction at 0.031 mg/ml in presence of Sprague-Dawley rat liver S9 fraction after by SOS/umu assay relative to control; format: toxicity, organism-based; conditions: salmonella enterica subsp. enterica serovar typhimurium, read-out: FC
# [15] = Genotoxicity in Salmonella typhimurium TA1535 harboring pSK1002 assessed as survival at 0.016 mg/ml in absence of Sprague-Dawley rat liver S9 fraction after by SOS/umu assay relative to control; format: toxicity, organism-based; conditions: salmonella enterica subsp. enterica serovar typhimurium, read-out: Survival
# [16] = Genotoxicity in Salmonella typhimurium TA1535 harboring pSK1002 assessed as umu gene induction at 0.016 mg/ml in absence of Sprague-Dawley rat liver S9 fraction after by SOS/umu assay relative to control; format: toxicity, organism-based; conditions: salmonella enterica subsp. enterica serovar typhimurium, read-out: FC
# [17] = Genotoxicity in Salmonella typhimurium TA1535 harboring pSK1002 assessed as umu gene induction at 0.016 mg/ml in presence of Sprague-Dawley rat liver S9 fraction after by SOS/umu assay relative to control; format: toxicity, organism-based; conditions: salmonella enterica subsp. enterica serovar typhimurium, read-out: FC
# [18] = Genotoxicity in Salmonella typhimurium TA1535 harboring pSK1002 assessed as survival at 0.008 mg/ml in absence of Sprague-Dawley rat liver S9 fraction after by SOS/umu assay relative to control; format: toxicity, organism-based; conditions: salmonella enterica subsp. enterica serovar typhimurium, read-out: Survival
# [19] = Genotoxicity in Salmonella typhimurium TA1535 harboring pSK1002 assessed as survival at 0.008 mg/ml in presence of Sprague-Dawley rat liver S9 fraction after by SOS/umu assay relative to control; format: toxicity, organism-based; conditions: salmonella enterica subsp. enterica serovar typhimurium, read-out: Survival
# [20] = Genotoxicity in Salmonella typhimurium TA1535 harboring pSK1002 assessed as umu gene induction at 0.008 mg/ml in presence of Sprague-Dawley rat liver S9 fraction after by SOS/umu assay relative to control; format: toxicity, organism-based; conditions: salmonella enterica subsp. enterica serovar typhimurium, read-out: FC
# [21] = Genotoxicity in Salmonella typhimurium TA1535 harboring pSK1002 assessed as survival at 0.004 mg/ml in absence of Sprague-Dawley rat liver S9 fraction after by SOS/umu assay relative to control; format: toxicity, organism-based; conditions: salmonella enterica subsp. enterica serovar typhimurium, read-out: Survival
# [22] = Genotoxicity in Salmonella typhimurium TA1535 harboring pSK1002 assessed as umu gene induction at 0.004 mg/ml in absence of Sprague-Dawley rat liver S9 fraction after by SOS/umu assay relative to control; format: toxicity, organism-based; conditions: salmonella enterica subsp. enterica serovar typhimurium, read-out: FC
# [23] = Genotoxicity in Salmonella typhimurium TA1535 harboring pSK1002 assessed as survival at 0.002 mg/ml in absence of Sprague-Dawley rat liver S9 fraction after by SOS/umu assay relative to control; format: toxicity, organism-based; conditions: salmonella enterica subsp. enterica serovar typhimurium, read-out: Survival
# [24] = Genotoxicity in Salmonella typhimurium TA1535 harboring pSK1002 assessed as umu gene induction at 0.002 mg/ml in absence of Sprague-Dawley rat liver S9 fraction after by SOS/umu assay relative to control; format: toxicity, organism-based; conditions: salmonella enterica subsp. enterica serovar typhimurium, read-out: FC
# [25] = Genotoxicity in Salmonella typhimurium TA1535 harboring pSK1002 assessed as survival at 0.002 mg/ml in presence of Sprague-Dawley rat liver S9 fraction after by SOS/umu assay relative to control; format: toxicity, organism-based; conditions: salmonella enterica subsp. enterica serovar typhimurium, read-out: Survival
# [26] = Genotoxicity in Salmonella typhimurium TA1535 harboring pSK1002 assessed as umu gene induction at 0.002 mg/ml in presence of Sprague-Dawley rat liver S9 fraction after by SOS/umu assay relative to control; format: toxicity, organism-based; conditions: salmonella enterica subsp. enterica serovar typhimurium, read-out: FC
# [27] = Genotoxicity in Salmonella typhimurium TA1535 harboring pSK1002 assessed as survival at 0.001 mg/ml in absence of Sprague-Dawley rat liver S9 fraction after by SOS/umu assay relative to control; format: toxicity, organism-based; conditions: salmonella enterica subsp. enterica serovar typhimurium, read-out: Survival
# [28] = Genotoxicity in Salmonella typhimurium TA1535 harboring pSK1002 assessed as umu gene induction at 0.001 mg/ml in absence of Sprague-Dawley rat liver S9 fraction after by SOS/umu assay relative to control; format: toxicity, organism-based; conditions: salmonella enterica subsp. enterica serovar typhimurium, read-out: FC
# [29] = Genotoxicity in Salmonella typhimurium TA1535 harboring pSK1002 assessed as survival at 0.001 mg/ml in presence of Sprague-Dawley rat liver S9 fraction after by SOS/umu assay relative to control; format: toxicity, organism-based; conditions: salmonella enterica subsp. enterica serovar typhimurium, read-out: Survival
# [30] = Genotoxicity in Salmonella typhimurium TA1535 harboring pSK1002 assessed as umu gene induction at 0.001 mg/ml in presence of Sprague-Dawley rat liver S9 fraction after by SOS/umu assay relative to control; format: toxicity, organism-based; conditions: salmonella enterica subsp. enterica serovar typhimurium, read-out: FC
# [31] = Plasmodium falciparum, FCR-3/Gambia, 3 h
SMILES,viability at 0.125 mg/ml [4],fold induction at 0.125 mg/ml [5],viability at 0.125 mg/ml [6],fold induction at 0.125 mg/ml [7],viability at 0.063 mg/ml [8],fold induction at 0.063 mg/ml [9],viability at 0.063 mg/ml [10],fold induction at 0.063 mg/ml [11],viability at 0.031 mg/ml [12],fold induction at 0.031 mg/ml [13],fold induction at 0.031 mg/ml [14],viability at 0.016 mg/ml [15],fold induction at 0.016 mg/ml [16],fold induction at 0.016 mg/ml [17],viability at 0.008 mg/ml [18],viability at 0.008 mg/ml [19],fold induction at 0.008 mg/ml [20],viability at 0.004 mg/ml [21],fold induction at 0.004 mg/ml [22],viability at 0.002 mg/ml [23],other results
Oc1ccc(C(O)CCN2CC=C(c3ccc(F)cc3)CC2)cc1 (stereo not given),112%,0.5,103%,0.4,123%,0.5,118%,0.4,105%,1.1,1.8,94.8%,1.2,1.2,98.3%,108%,0.6,97.1%,1,98.6%,"IC50 (Plasmodium falciparum [1]; [31]): 2880 nM; IC50 (Plasmodium falciparum [2]; Plasmodium falciparum, 3D7): 22200 nM; CC50 ([3]; HepG2A16 cells): 253000 nM; fold induction at 0.002 mg/ml [24]: 1; viability at 0.002 mg/ml [25]: 112%; fold induction at 0.002 mg/ml [26]: 1.4; viability at 0.001 mg/ml [27]: 87.9%; fold induction at 0.001 mg/ml [28]: 1.2; viability at 0.001 mg/ml [29]: 102%; fold induction at 0.001 mg/ml [30]: 0.5"
OC(CCN1CCN(c2ccccc2C(F)(F)F)CC1)c1ccc(F)c2ccccc12 (stereo in doubt; 55),167%,0.3,100%,0.7,138%,0.2,90.8%,0.8,127%,0.4,0.7,94.7%,0.6,1.1,68.7%,121%,0.2,52.1%,1.1,51.4%,IC50 (Plasmodium falciparum [1]; [31]): 150 nM; IC50 (Plasmodium falciparum [2]): 160 nM; CC50 [3]: 27500 nM; fold induction at 0.002 mg/ml [24]: 0.8; viability at 0.002 mg/ml [25]: 120%; fold induction at 0.002 mg/ml [26]: 0.5; viability at 0.001 mg/ml [27]: 43.3%; fold induction at 0.001 mg/ml [28]: 0.7; viability at 0.001 mg/ml [29]: 106%; fold induction at 0.001 mg/ml [30]: 0.3
N#Cc1ccc(N2CCC(NCCC(O)c3ccc(F)c4ccccc34)CC2)c(C(F)(F)F)c1 (stereo in doubt; 72),62.4%,0.2,91%,0.2,54.7%,0.3,85.2%,0.2,30.2%,0.7,0.6,28.3%,0.8,0.6,32.9%,52.9%,1.3,33.3%,0.9,110%,IC50 (Plasmodium falciparum [1]): 80 nM; IC50 (Plasmodium falciparum [2]): 130 nM; CC50 [3]: 6220 nM; fold induction at 0.002 mg/ml [24]: 1.3; viability at 0.002 mg/ml [25]: 136%; fold induction at 0.002 mg/ml [26]: 1; viability at 0.001 mg/ml [27]: 132%; fold induction at 0.001 mg/ml [28]: 1; viability at 0.001 mg/ml [29]: 121%; fold induction at 0.001 mg/ml [30]: 0.8
OC(CCN1CCN(C(c2ccccc2)c2ccccc2)CC1)c1ccc(F)c(F)c1 (stereo not given),24.1%,1.4,117%,0.7,28%,4,112%,0.8,20.7%,1.9,0.8,36.7%,2,0.8,105%,101%,0.8,102%,1,104%,"IC50 (Plasmodium falciparum [1]; [31]): 370 nM; IC50 (Plasmodium falciparum [2]; Plasmodium falciparum, 3D7): 380 nM; CC50 ([3]; HepG2A16 cells): 54300 nM; fold induction at 0.002 mg/ml [24]: 0.9; viability at 0.002 mg/ml [25]: 92.2%; fold induction at 0.002 mg/ml [26]: 0.8; viability at 0.001 mg/ml [27]: 110%; fold induction at 0.001 mg/ml [28]: 0.6; viability at 0.001 mg/ml [29]: 98.5%; fold induction at 0.001 mg/ml [30]: 0.6"
N#Cc1ccc(C(O)CCN2CC=C(c3ccc(F)cc3)CC2)cc1 (stereo not given),87.9%,1.1,108%,1,82.3%,1.2,101%,1.1,77.3%,1.2,0.8,85.1%,1.1,0.9,89.4%,108%,1,94.7%,0.9,103%,"IC50 (Plasmodium falciparum [1]; [31]): 1330 nM; IC50 (Plasmodium falciparum [2]; Plasmodium falciparum, 3D7): 8480 nM; CC50 ([3]; HepG2A16 cells): 82400 nM; fold induction at 0.002 mg/ml [24]: 0.9; viability at 0.002 mg/ml [25]: 97.8%; fold induction at 0.002 mg/ml [26]: 1.1; viability at 0.001 mg/ml [27]: 109%; fold induction at 0.001 mg/ml [28]: 0.9; viability at 0.001 mg/ml [29]: 104%; fold induction at 0.001 mg/ml [30]: 1.1"

# Reference: ChEMBL document CHEMBL4152256, “Structure-activity relationship of new antimalarial 1-aryl-3-susbtituted propanol derivatives: Synthesis, preliminary toxicity profiling, parasite life cycle stage studies, target exploration, and targeted delivery” (Eur J Med Chem, 2018)
